ChEMBL document CHEMBL4431394, “Modifications of a Nanomolar Cyclic Peptide Antagonist for the EphA4 Receptor To Achieve High Plasma Stability” (ACS Med Chem Lett, 2016)
Peptide text beside a SMILES is read from it.

tested on: HT-22; experiment: Cytotoxicity against mouse HT22 cells at 15 to 30 uM after 24 hrs by MTT assay; format: cell-based; conditions: ht-22, 24 h
Outline: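 HT22 neuronal cells were grown 24 h with 15 or 30 μM peptide, alongside controls receiving the matching DMSO concentration. Cell number was quantified by MTT, with averages ± SE from 5 measurements.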

Which Activity does the source give for `CC(C)[C@@H]1NC(=O)[C@@H](NC(=O)[C@H](Cc2ccc(O)cc2)NC(=O)[C@@H]2CCCN2C(=O)CCN)CSSC[C@@H](C(N)=O)NC(=O)[C@H](CCC(=O)O)NC(=O)[C@H](Cc2c[nH]c3ccccc23)NC(=O)[C@H](CCC(=O)O)NC(=O)CCNC(=O)[C@H](CCCNC(=N)N)NC(=O)[C@H](Cc2ccc(O)cc2)NC1=O` here?
Its Activity is “Non-Toxic”.

biological target: Ephrin type-A receptor 4 (Homo sapiens, UniProt P54764); experiment: Antagonist activity against human EphA4 receptor assessed as inhibition of binding of alkaline phosphatase-fused ephrin-A5 to immobilized EphA4 Fc by ELISA; conditions: not given
Sequence (P54764 whole entry, the tested form may be a part): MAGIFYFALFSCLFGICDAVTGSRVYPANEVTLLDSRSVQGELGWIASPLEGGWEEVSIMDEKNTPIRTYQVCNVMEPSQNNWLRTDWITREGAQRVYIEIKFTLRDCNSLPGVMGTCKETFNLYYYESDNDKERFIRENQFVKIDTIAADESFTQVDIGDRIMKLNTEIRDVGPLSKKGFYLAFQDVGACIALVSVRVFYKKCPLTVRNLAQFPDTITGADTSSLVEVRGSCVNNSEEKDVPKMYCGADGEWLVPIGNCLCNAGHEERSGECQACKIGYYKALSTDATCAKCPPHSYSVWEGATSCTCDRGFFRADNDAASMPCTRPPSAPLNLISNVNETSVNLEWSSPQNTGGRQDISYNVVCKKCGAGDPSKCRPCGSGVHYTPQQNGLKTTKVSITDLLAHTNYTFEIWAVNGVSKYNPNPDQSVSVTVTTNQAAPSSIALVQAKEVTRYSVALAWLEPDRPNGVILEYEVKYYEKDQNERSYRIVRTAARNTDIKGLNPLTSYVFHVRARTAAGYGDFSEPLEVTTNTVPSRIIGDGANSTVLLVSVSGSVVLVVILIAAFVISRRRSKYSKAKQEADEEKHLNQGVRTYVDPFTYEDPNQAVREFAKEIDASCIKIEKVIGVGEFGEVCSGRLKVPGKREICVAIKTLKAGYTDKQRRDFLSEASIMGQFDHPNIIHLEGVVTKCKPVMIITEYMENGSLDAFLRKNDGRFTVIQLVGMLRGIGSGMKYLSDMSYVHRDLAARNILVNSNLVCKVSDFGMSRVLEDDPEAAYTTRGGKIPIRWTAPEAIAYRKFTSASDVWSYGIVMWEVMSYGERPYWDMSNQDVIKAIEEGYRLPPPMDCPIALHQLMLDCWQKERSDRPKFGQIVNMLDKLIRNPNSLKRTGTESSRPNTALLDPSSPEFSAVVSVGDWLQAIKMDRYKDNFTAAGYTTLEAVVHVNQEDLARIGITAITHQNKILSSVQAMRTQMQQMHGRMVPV

Which IC50 does the source give for `CC(C)[C@@H]1NC(=O)[C@@H](NC(=O)[C@H](Cc2ccc(O)cc2)NC(=O)[C@@H]2CCCN2C(=O)CCN)CSSC[C@@H](C(N)=O)NC(=O)[C@H](Cc2c[nH]c3ccccc23)NC(=O)[C@H](CCC(=O)O)NC(=O)[C@H](CCC(=O)O)NC(=O)CCNC(=O)[C@H](CCCNC(=N)N)NC(=O)[C@H](Cc2ccc(O)cc2)NC1=O` (HELM PEPTIDE1{[bAla].P.Y.C.V.Y.R.[bAla].E.E.W.C.[am]}$PEPTIDE1,PEPTIDE1,4:R3-12:R3$$$V2.0) here?
The IC50 was over 10 µM.

tested on: not listed separately; experiment: Stability in Sprague-Dawley rat CSF assessed as remaining peptide antagonistic activity for inhibition of binding of alkaline phosphatase-fused ephrin-A5 to immobilized EphA4 Fc incubated for 3 days by ELISA; format: tissue-based, Cerebrospinal fluid; conditions: in vitro, 72 h
Outline: (§1)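 Peptide was incubated in mouse plasma or rat CSF for various periods. The residual ability to inhibit ephrin-A5–EphA4 interaction was then measured by ELISA, and the half-life of active peptide was derived from the loss of activity over time.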

For `CC(C)[C@@H]1NC(=O)[C@@H](NC(=O)[C@H](Cc2ccc(O)cc2)NC(=O)[C@@H]2CCCN2C(=O)[C@@H](C)N)CSSC[C@@H](C(N)=O)NC(=O)[C@H](CO)NC(=O)[C@H](Cc2c[nH]c3ccccc23)NC(=O)[C@H](CO)NC(=O)CCNC(=O)[C@H](CCCNC(=N)N)NC(=O)[C@H](Cc2ccc(O)cc2)NC1=O`, which Stability is on record?
Its Stability is “Stable”.

tested on: not listed separately; experiment: Half life in mouse plasma assessed as remaining peptide antagonistic activity for inhibition of binding of alkaline phosphatase-fused ephrin-A5 to immobilized EphA4 Fc incubated for 3 days by ELISA; format: cell-free; conditions: not given; outline: as §1

With `CC(C)[C@@H]1NC(=O)[C@@H](NC(=O)[C@H](Cc2ccc(O)cc2)NC(=O)CCCCCN)CSSC[C@@H](C(N)=O)NC(=O)[C@H](CO)NC(=O)[C@H](Cc2c[nH]c3ccccc23)NC(=O)[C@H](CO)NC(=O)CCNC(=O)[C@H](CCCNC(=N)N)NC(=O)[C@H](Cc2ccc(O)cc2)NC1=O` as the compound, how does the half-life read?
The half-life was over 72 h.

For `CC(C)[C@@H]1NC(=O)[C@@H](NC(=O)[C@H](Cc2ccc(O)cc2)NC(=O)CCCCN)CSSC[C@@H](C(N)=O)NC(=O)[C@H](CO)NC(=O)[C@H](Cc2c[nH]c3ccccc23)NC(=O)[C@H](CO)NC(=O)CCNC(=O)[C@H](CCCNC(=N)N)NC(=O)[C@H](Cc2ccc(O)cc2)NC1=O`, which half-life is on record?
Its half-life is over 72 h.

For `CC(C)[C@@H]1NC(=O)[C@@H](NC(=O)[C@H](Cc2ccc(O)cc2)NC(=O)[C@@H]2CCCN2C(=O)[C@@H](C)N)CSSC[C@@H](C(N)=O)NC(=O)[C@H](CO)NC(=O)[C@H](Cc2c[nH]c3ccccc23)NC(=O)[C@H](CO)NC(=O)CCNC(=O)[C@H](CCCNC(=N)N)NC(=O)[C@H](Cc2ccc(O)cc2)NC1=O`, which half-life is on record?
The half-life was over 72 h.

For `CC(C)[C@@H]1NC(=O)[C@@H](NC(=O)[C@H](Cc2ccc(O)cc2)NC(=O)[C@@H]2CCCN2C(=O)[C@H](C)N)CSSC[C@@H](C(N)=O)NC(=O)[C@H](CO)NC(=O)[C@H](Cc2c[nH]c3ccccc23)NC(=O)[C@H](CO)NC(=O)CCNC(=O)[C@H](CCCNC(=N)N)NC(=O)[C@H](Cc2ccc(O)cc2)NC1=O`, which half-life is on record?
Its half-life is under 3 h.

For `CC(=O)N1CCC[C@H]1C(=O)N[C@@H](Cc1ccc(O)cc1)C(=O)N[C@H]1CSSC[C@@H](C(N)=O)NC(=O)[C@H](CO)NC(=O)[C@H](Cc2c[nH]c3ccccc23)NC(=O)[C@H](CO)NC(=O)CCNC(=O)[C@H](CCCNC(=N)N)NC(=O)[C@H](Cc2ccc(O)cc2)NC(=O)[C@H](C(C)C)NC1=O`, which half-life is on record?
Its half-life is over 72 h.

For `CNCC(=O)N[C@@H](Cc1ccc(O)cc1)C(=O)N[C@H]1CSSC[C@@H](C(N)=O)NC(=O)[C@H](CO)NC(=O)[C@H](Cc2c[nH]c3ccccc23)NC(=O)[C@H](CO)NC(=O)CCNC(=O)[C@H](CCCNC(=N)N)NC(=O)[C@H](Cc2ccc(O)cc2)NC(=O)[C@H](C(C)C)NC1=O`, which half-life is on record?
The half-life was over 72 h.

With `CC(C)[C@@H]1NC(=O)[C@@H](NC(=O)[C@H](Cc2ccc(O)cc2)NC(=O)CN)CSSC[C@@H](C(N)=O)NC(=O)[C@H](CO)NC(=O)[C@H](Cc2c[nH]c3ccccc23)NC(=O)[C@H](CO)NC(=O)CCNC(=O)[C@H](CCCNC(=N)N)NC(=O)[C@H](Cc2ccc(O)cc2)NC1=O` as the compound, how does the half-life read?
The half-life was 6 h.

Which half-life does the source give for `CC(C)[C@@H]1NC(=O)[C@@H](NC(=O)[C@H](Cc2ccc(O)cc2)NC(=O)CCCN)CSSC[C@@H](C(N)=O)NC(=O)[C@H](CO)NC(=O)[C@H](Cc2c[nH]c3ccccc23)NC(=O)[C@H](CO)NC(=O)CCNC(=O)[C@H](CCCNC(=N)N)NC(=O)[C@H](Cc2ccc(O)cc2)NC1=O` here?
Its half-life is over 72 h.

Which half-life does the source give for `CC(C)[C@@H]1NC(=O)[C@@H](NC(=O)[C@H](Cc2ccc(O)cc2)NC(=O)[C@@H]2CCCN2C(=O)CCN)CSSC[C@@H](C(N)=O)NC(=O)[C@H](CCC(=O)O)NC(=O)[C@H](Cc2c[nH]c3ccccc23)NC(=O)[C@H](CCC(=O)O)NC(=O)CCNC(=O)[C@H](CCCNC(=N)N)NC(=O)[C@H](Cc2ccc(O)cc2)NC1=O` here?
The half-life was over 72 h.

For `CC(C)[C@@H]1NC(=O)[C@@H](NC(=O)[C@H](Cc2ccc(O)cc2)NC(=O)CCN)CSSC[C@@H](C(N)=O)NC(=O)[C@H](CO)NC(=O)[C@H](Cc2c[nH]c3ccccc23)NC(=O)[C@H](CO)NC(=O)CCNC(=O)[C@H](CCCNC(=N)N)NC(=O)[C@H](Cc2ccc(O)cc2)NC1=O`, which half-life is on record?
The half-life was 30 h.

Which half-life does the source give for `CC(C)[C@@H]1NC(=O)[C@@H](NC(=O)[C@H](Cc2ccc(O)cc2)NC(=O)[C@@H]2CCCN2)CSSC[C@@H](C(N)=O)NC(=O)[C@H](CO)NC(=O)[C@H](Cc2c[nH]c3ccccc23)NC(=O)[C@H](CO)NC(=O)CCNC(=O)[C@H](CCCNC(=N)N)NC(=O)[C@H](Cc2ccc(O)cc2)NC1=O` here?
The half-life was 15 h.

Which half-life does the source give for `CC(=O)N[C@@H](C)C(=O)N1CCC[C@H]1C(=O)N[C@@H](Cc1ccc(O)cc1)C(=O)N[C@H]1CSSC[C@@H](C(N)=O)NC(=O)[C@H](CO)NC(=O)[C@H](Cc2c[nH]c3ccccc23)NC(=O)[C@H](CO)NC(=O)CCNC(=O)[C@H](CCCNC(=N)N)NC(=O)[C@H](Cc2ccc(O)cc2)NC(=O)[C@H](C(C)C)NC1=O` here?
Its half-life is 72 h.
